According to ChEMBL document CHEMBL1138800, “Synthesis and biological evaluation of novel N6-[4-(substituted)sulfonamidophenylcarbamoyl]adenosine-5'-uronamides as A3 adenosine receptor agonists” (J Med Chem, 2004):

The molecules below were run against T1, Adenosine receptor A1 (Homo sapiens, UniProt P30542) (assay: Displacement of [3H]CHA binding to Adenosine A1 receptor expressed in CHO cells). Settings: not given.
T1 sequence (P30542 whole entry): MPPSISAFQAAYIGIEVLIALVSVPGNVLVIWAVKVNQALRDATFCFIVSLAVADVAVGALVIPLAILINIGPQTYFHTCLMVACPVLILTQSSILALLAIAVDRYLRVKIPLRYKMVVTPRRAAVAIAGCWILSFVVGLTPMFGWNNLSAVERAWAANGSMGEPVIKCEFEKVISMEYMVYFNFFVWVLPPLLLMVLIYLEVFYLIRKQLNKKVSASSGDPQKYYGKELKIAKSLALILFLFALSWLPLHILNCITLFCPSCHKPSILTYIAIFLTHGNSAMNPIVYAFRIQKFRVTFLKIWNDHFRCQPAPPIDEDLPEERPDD
Assay type: cell-based
Outline: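 Human A1-transfected CHO membranes (adenosine deaminase-treated), 50 µg protein, incubated 120 min at 25 °C in 50 mM Tris HCl pH 7.4 with 1 nM [3H]-CHA and 6-8 agonist concentrations; nonspecific binding with 10 µM CHA. Filtration through GF/B filters, scintillation counting; Ki from IC50 via Cheng-Prusoff; geometric mean with confidence limits.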

Row | Compound | Ki [nM]
1 | C=CCN(CC=C)S(=O)(=O)c1ccc(NC(=O)Nc2ncnc3c2ncn3C2O[C@H](C(=O)NCC)C(O)C2O)cc1 (single isomer, unassigned) | 380
2 | CCNC(=O)[C@H]1OC(n2cnc3c(NC(=O)Nc4ccc(S(=O)(=O)NC56CC7CC(CC(C7)C5)C6)cc4)ncnc32)C(O)C1O (single isomer, unassigned) | 240
3 | CCNC(=O)[C@H]1OC(n2cnc3c(NC(=O)Nc4ccc(S(=O)(=O)Nc5ccc(OC)cc5)cc4)ncnc32)C(O)C1O (single isomer, unassigned) | 280
4 | CCCN(CCC)S(=O)(=O)c1ccc(NC(=O)Nc2ncnc3c2ncn3C2O[C@H](C(=O)NCC)C(O)C2O)cc1 (single isomer, unassigned) | 350

The next lines start with the values.

Row | Ki [nM] | Compound
5 | 415 | CCNC(=O)[C@H]1OC(n2cnc3c(NC(=O)Nc4ccc(S(=O)(=O)NC5CCCC5)cc4)ncnc32)C(O)C1O (single isomer, unassigned)
6 | 350 | CCNC(=O)[C@H]1OC(n2cnc3c(NC(=O)Nc4ccc(S(=O)(=O)NC5CCCCC5)cc4)ncnc32)C(O)C1O (single isomer, unassigned)
7 | 30.1 | CCNC(=O)[C@H]1O[C@@H](n2cnc3c(NC(=O)Nc4ccc(S(N)(=O)=O)cc4)ncnc32)C(O)C1O (single isomer, unassigned)
8 | 290 | CCCNS(=O)(=O)c1ccc(NC(=O)Nc2ncnc3c2ncn3C2O[C@H](C(=O)NCC)C(O)C2O)cc1 (single isomer, unassigned)
9 | 725 | CCNC(=O)[C@H]1OC(n2cnc3c(NC(=O)Nc4ccc(S(=O)(=O)N5CCOCC5)cc4)ncnc32)C(O)C1O (single isomer, unassigned)
10 | 250 | CCNC(=O)[C@H]1OC(n2cnc3c(NC(=O)Nc4ccc(S(=O)(=O)NC(C)(C)C)cc4)ncnc32)C(O)C1O (single isomer, unassigned)

What follows are molecules tested against T2, Adenosine receptor A3 (Homo sapiens, UniProt P0DMS8) (assay: Inhibition of (10 uM) forskolin-mediated cAMP production in CHO cells expressing human Adenosine A3 receptor). Settings: not given.
T2 sequence (P0DMS8 whole entry): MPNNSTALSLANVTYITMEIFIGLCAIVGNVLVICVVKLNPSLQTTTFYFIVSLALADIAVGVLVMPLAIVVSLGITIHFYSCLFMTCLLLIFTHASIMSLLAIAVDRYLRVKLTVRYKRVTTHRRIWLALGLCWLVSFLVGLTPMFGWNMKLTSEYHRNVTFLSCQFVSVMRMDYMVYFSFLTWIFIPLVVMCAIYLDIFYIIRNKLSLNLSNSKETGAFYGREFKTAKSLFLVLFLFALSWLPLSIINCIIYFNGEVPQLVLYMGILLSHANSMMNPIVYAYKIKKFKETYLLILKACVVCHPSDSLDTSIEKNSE
Assay type: functional, cell-based

Row | IC50 [nM] | Compound
11 | 65 | C=CCN(CC=C)S(=O)(=O)c1ccc(NC(=O)Nc2ncnc3c2ncn3C2O[C@H](C(=O)NCC)C(O)C2O)cc1 (single isomer, unassigned)
12 | 81 | CCNC(=O)[C@H]1O[C@@H](n2cnc3c(NC(=O)Nc4ccc(S(N)(=O)=O)cc4)ncnc32)C(O)C1O (single isomer, unassigned)

Each molecule was assayed against Adenosine receptors; A1 & A3 (Homo sapiens) (UniProt P30542+P0DMS8) (assay: Ratio of binding affinity for Adenosine A1 and Adenosine A3 receptors). Settings: not given.
Assay type: protein assay

Row | Compound | Ratio
13 | C=CCN(CC=C)S(=O)(=O)c1ccc(NC(=O)Nc2ncnc3c2ncn3C2O[C@H](C(=O)NCC)C(O)C2O)cc1 (single isomer, unassigned) | 38
14 | CCNC(=O)[C@H]1OC(n2cnc3c(NC(=O)Nc4ccc(S(=O)(=O)NC56CC7CC(CC(C7)C5)C6)cc4)ncnc32)C(O)C1O (single isomer, unassigned) | 7.5
15 | CCCN(CCC)S(=O)(=O)c1ccc(NC(=O)Nc2ncnc3c2ncn3C2O[C@H](C(=O)NCC)C(O)C2O)cc1 (single isomer, unassigned) | 25

Other lines, results leading:

Row | Ratio | Compound
16 | 17.3 | CCNC(=O)[C@H]1OC(n2cnc3c(NC(=O)Nc4ccc(S(=O)(=O)NC5CCCC5)cc4)ncnc32)C(O)C1O (single isomer, unassigned)
17 | 2.03 | CCNC(=O)[C@H]1O[C@@H](n2cnc3c(NC(=O)Nc4ccc(S(N)(=O)=O)cc4)ncnc32)C(O)C1O (single isomer, unassigned)
18 | 11.6 | CCCNS(=O)(=O)c1ccc(NC(=O)Nc2ncnc3c2ncn3C2O[C@H](C(=O)NCC)C(O)C2O)cc1 (single isomer, unassigned)
19 | 36.2 | CCNC(=O)[C@H]1OC(n2cnc3c(NC(=O)Nc4ccc(S(=O)(=O)N5CCOCC5)cc4)ncnc32)C(O)C1O (single isomer, unassigned)
20 | 12.5 | CCNC(=O)[C@H]1OC(n2cnc3c(NC(=O)Nc4ccc(S(=O)(=O)NC(C)(C)C)cc4)ncnc32)C(O)C1O (single isomer, unassigned)

The molecules below were run against T3, Adenosine receptor A2a (Homo sapiens, UniProt P29274) (assay: Displacement of [3H]CGS-21680 binding to Adenosine A2 receptor expressed in CHO cells). Settings: not given.
T3 sequence (P29274 whole entry): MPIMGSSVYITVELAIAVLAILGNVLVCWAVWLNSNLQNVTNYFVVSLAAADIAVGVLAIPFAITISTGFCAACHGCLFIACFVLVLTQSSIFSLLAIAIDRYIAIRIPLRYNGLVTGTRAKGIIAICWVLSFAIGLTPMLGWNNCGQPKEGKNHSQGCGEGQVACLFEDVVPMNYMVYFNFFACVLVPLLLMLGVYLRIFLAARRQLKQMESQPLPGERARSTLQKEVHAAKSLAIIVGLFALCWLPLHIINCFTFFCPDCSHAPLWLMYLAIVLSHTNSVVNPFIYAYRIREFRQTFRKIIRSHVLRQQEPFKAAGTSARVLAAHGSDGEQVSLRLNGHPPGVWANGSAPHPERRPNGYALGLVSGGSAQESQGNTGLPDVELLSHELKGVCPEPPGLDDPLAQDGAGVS
Assay type: cell-based

Row | Compound | Ki [nM]
21 | C=CCN(CC=C)S(=O)(=O)c1ccc(NC(=O)Nc2ncnc3c2ncn3C2O[C@H](C(=O)NCC)C(O)C2O)cc1 (single isomer, unassigned) | > 1000
22 | CCNC(=O)[C@H]1OC(n2cnc3c(NC(=O)Nc4ccc(S(=O)(=O)NC56CC7CC(CC(C7)C5)C6)cc4)ncnc32)C(O)C1O (single isomer, unassigned) | > 1000
23 | CCNC(=O)[C@H]1OC(n2cnc3c(NC(=O)Nc4ccc(S(=O)(=O)Nc5ccc(OC)cc5)cc4)ncnc32)C(O)C1O (single isomer, unassigned) | > 1000
24 | CCCN(CCC)S(=O)(=O)c1ccc(NC(=O)Nc2ncnc3c2ncn3C2O[C@H](C(=O)NCC)C(O)C2O)cc1 (single isomer, unassigned) | > 1000

The remaining lines, values ahead:

Row | Ki [nM] | Compound
25 | > 1000 | CCNC(=O)[C@H]1OC(n2cnc3c(NC(=O)Nc4ccc(S(=O)(=O)NC5CCCC5)cc4)ncnc32)C(O)C1O (single isomer, unassigned)
26 | > 1000 | CCNC(=O)[C@H]1OC(n2cnc3c(NC(=O)Nc4ccc(S(=O)(=O)NC5CCCCC5)cc4)ncnc32)C(O)C1O (single isomer, unassigned)
27 | 95.2 | CCNC(=O)[C@H]1O[C@@H](n2cnc3c(NC(=O)Nc4ccc(S(N)(=O)=O)cc4)ncnc32)C(O)C1O (single isomer, unassigned)
28 | > 1000 | CCCNS(=O)(=O)c1ccc(NC(=O)Nc2ncnc3c2ncn3C2O[C@H](C(=O)NCC)C(O)C2O)cc1 (single isomer, unassigned)
29 | > 1000 | CCNC(=O)[C@H]1OC(n2cnc3c(NC(=O)Nc4ccc(S(=O)(=O)N5CCOCC5)cc4)ncnc32)C(O)C1O (single isomer, unassigned)
30 | > 1000 | CCNC(=O)[C@H]1OC(n2cnc3c(NC(=O)Nc4ccc(S(=O)(=O)NC(C)(C)C)cc4)ncnc32)C(O)C1O (single isomer, unassigned)

These molecules were tested against Adenosine receptors; A2a & A3 (Homo sapiens) (UniProt P0DMS8+P29274) (assay: Ratio of binding affinity for Adenosine A2A and Adenosine A3 receptors). Settings: not given.
Adenosine receptors; A2a & A3 (Homo sapiens), sequence (P29274 whole entry, looked up, one chain of several): as the sequence (P29274 whole entry) above
Assay type: protein assay
Outline: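 Ki ratio of two competition binding assays on adenosine deaminase-treated membranes of CHO cells expressing human receptors (50 µg protein). […] A3: 1 nM [125I]-AB-MECA, 120 min, 4 °C, duplicates. Filtration read-out; Ki by Cheng-Prusoff.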

Row | Ratio | Compound
31 | 6.43 | CCNC(=O)[C@H]1O[C@@H](n2cnc3c(NC(=O)Nc4ccc(S(N)(=O)=O)cc4)ncnc32)C(O)C1O (single isomer, unassigned)

These molecules were tested against T2, Adenosine receptor A3 (assay: Displacement of [125I]AB-MECA binding to Adenosine A3 receptor expressed in CHO cells). Settings: not given.
Assay type: cell-based

Row | Compound | Ki [nM]
32 | C=CCN(CC=C)S(=O)(=O)c1ccc(NC(=O)Nc2ncnc3c2ncn3C2O[C@H](C(=O)NCC)C(O)C2O)cc1 (single isomer, unassigned) | 10
33 | CCNC(=O)[C@H]1OC(n2cnc3c(NC(=O)Nc4ccc(S(=O)(=O)NC56CC7CC(CC(C7)C5)C6)cc4)ncnc32)C(O)C1O (single isomer, unassigned) | 35
34 | CCCN(CCC)S(=O)(=O)c1ccc(NC(=O)Nc2ncnc3c2ncn3C2O[C@H](C(=O)NCC)C(O)C2O)cc1 (single isomer, unassigned) | 14

Results, then the molecule that gave them:

Row | Ki [nM] | Compound
35 | 24 | CCNC(=O)[C@H]1OC(n2cnc3c(NC(=O)Nc4ccc(S(=O)(=O)NC5CCCC5)cc4)ncnc32)C(O)C1O (single isomer, unassigned)
36 | 14.8 | CCNC(=O)[C@H]1O[C@@H](n2cnc3c(NC(=O)Nc4ccc(S(N)(=O)=O)cc4)ncnc32)C(O)C1O (single isomer, unassigned)
37 | 25 | CCCNS(=O)(=O)c1ccc(NC(=O)Nc2ncnc3c2ncn3C2O[C@H](C(=O)NCC)C(O)C2O)cc1 (single isomer, unassigned)
38 | 20 | CCNC(=O)[C@H]1OC(n2cnc3c(NC(=O)Nc4ccc(S(=O)(=O)N5CCOCC5)cc4)ncnc32)C(O)C1O (single isomer, unassigned)
39 | 20 | CCNC(=O)[C@H]1OC(n2cnc3c(NC(=O)Nc4ccc(S(=O)(=O)NC(C)(C)C)cc4)ncnc32)C(O)C1O (single isomer, unassigned)

Each molecule was assayed against T3, Adenosine receptor A2a (assay: Inhibition of [3H]CGS-21680 binding to Adenosine A2A receptor expressed in CHO cells). Settings: concentration not given here.
Assay type: cell-based
Set-up: concentration or dose not given beside the values

Row | Compound | inhibition [%]
40 | C=CCN(CC=C)S(=O)(=O)c1ccc(NC(=O)Nc2ncnc3c2ncn3C2O[C@H](C(=O)NCC)C(O)C2O)cc1 (single isomer, unassigned) | 15
41 | CCNC(=O)[C@H]1OC(n2cnc3c(NC(=O)Nc4ccc(S(=O)(=O)NC56CC7CC(CC(C7)C5)C6)cc4)ncnc32)C(O)C1O (single isomer, unassigned) | 31
42 | CCNC(=O)[C@H]1OC(n2cnc3c(NC(=O)Nc4ccc(S(=O)(=O)Nc5ccc(OC)cc5)cc4)ncnc32)C(O)C1O (single isomer, unassigned) | 34
43 | CCCN(CCC)S(=O)(=O)c1ccc(NC(=O)Nc2ncnc3c2ncn3C2O[C@H](C(=O)NCC)C(O)C2O)cc1 (single isomer, unassigned) | 15

Second part, the molecule after the results:

Row | inhibition [%] | Compound
44 | 19 | CCNC(=O)[C@H]1OC(n2cnc3c(NC(=O)Nc4ccc(S(=O)(=O)NC5CCCC5)cc4)ncnc32)C(O)C1O (single isomer, unassigned)
45 | 25 | CCNC(=O)[C@H]1OC(n2cnc3c(NC(=O)Nc4ccc(S(=O)(=O)NC5CCCCC5)cc4)ncnc32)C(O)C1O (single isomer, unassigned)
46 | 31 | CCCNS(=O)(=O)c1ccc(NC(=O)Nc2ncnc3c2ncn3C2O[C@H](C(=O)NCC)C(O)C2O)cc1 (single isomer, unassigned)
47 | 20 | CCNC(=O)[C@H]1OC(n2cnc3c(NC(=O)Nc4ccc(S(=O)(=O)N5CCOCC5)cc4)ncnc32)C(O)C1O (single isomer, unassigned)
48 | 32 | CCNC(=O)[C@H]1OC(n2cnc3c(NC(=O)Nc4ccc(S(=O)(=O)NC(C)(C)C)cc4)ncnc32)C(O)C1O (single isomer, unassigned)
